Results taken from ChEMBL document CHEMBL2406995, “Cytotoxic indole alkaloids from Tabernaemontana divaricata” (J Nat Prod, 2013).

Experiments:
Type in all cases: functional, cell-based
SW480 = assay: Cytotoxicity against human SW480 cells after 48 hrs by MTT assay; conditions: SW480, 48 h
In short: (§1)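 Adherent cells grown in RPMI1640 or DMEM plus 10% FBS at 37 °C, 5% CO2. They were seeded in 96-well plates and left 12 h to adhere before dosing. MTT viability was used to plot growth curves, and IC50 was calculated by Reed and Muench's method.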

MCF7 = assay: Cytotoxicity against human MCF7 cells after 48 hrs by MTT assay; conditions: MCF7, 48 h; in short: as §1
A549 = assay: Cytotoxicity against human A549 cells after 48 hrs by MTT assay; conditions: A549, 48 h; in short: as §1
[1] = Cytotoxicity against human […] cells after 48 hrs by MTT assay; in short: as §1
HL-60 = assay: Cytotoxicity against human HL60 cells after 48 hrs by MTT assay; conditions: HL-60, 48 h
In short: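 Suspension (leukemia) cells seeded just before drug addition at an initial density of 1 × 10^5 cells/mL. They were grown in RPMI1640 or DMEM with 10% FBS, 5% CO2, 37 °C. Cells were exposed for 48 h to […], 0.32, 1.6, 8 and 40 μM in triplicate, with cisplatin as positive control. Viability was read by MTT and IC50 was derived by Reed and Muench's method.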

Compound	IC50 (SW480) [µM]	IC50 (MCF7) [µM]	IC50 (A549) [µM]	IC50 [1] [µM]	IC50 (HL-60) [µM]
CC[C@H]1C[C@@H]2CN3CCc4c([nH]c5c([C@H]6C[C@H]7[C@]8(C(=O)OC)CO[C@H](N(C)[C@H]8Cc8c6[nH]c6ccccc86)[C@@]76O[C@@H]6C)c(OC)ccc45)[C@](C(=O)OC)(C2)[C@H]13	2.59	3.1	3.52	3.41	0.79
CC[C@H]1C[C@H]2C[C@H]3c4[nH]c5ccc(OC)cc5c4CCN([C@@H]13)[C@@H]2CC(C)=O	13	13.2	28.5	14.8	3.88
C/C=C1/CN(C)[C@H]2Cc3c([nH]c4ccccc34)[C@H](c3cc4[nH]c5c(c4cc3OC)CCN3C[C@H]4C[C@H](CC)[C@H]3[C@@]5(C(=O)OC)C4)C[C@H]1[C@]2(CO)C(=O)OC	16.5	13.3	16.5	9.86	2.35
C/C=C1/CN(C)[C@H]2Cc3c([nH]c4ccccc34)[C@H](c3cc4[nH]c5c(c4cc3OC)CCN3C[C@H]4C[C@H](CC)[C@H]3[C@H]5C4)C[C@H]1[C@]2(CO)C(=O)OC	13	13.2	28.5	14.8	3.88
C/C=C1/CN(C)[C@H]2Cc3c([nH]c4ccccc34)[C@H](c3cc4c5c([nH]c4cc3OC)[C@]3(C(=O)OC)C[C@@H]4C[C@H](CC)[C@@H]3N(CC5)C4)C[C@H]1[C@]2(CO)C(=O)OC	13.4	12.6	14.8	12.3	2.68
C/C=C1/CN(C)[C@H]2Cc3c([nH]c4ccccc34)[C@@H](c3c(O)ccc4c5c([nH]c34)[C@]3(C(=O)OC)C[C@H]4C[C@H](CC)[C@@H]3N(CC5)C4)C[C@@H]1[C@]2(CO)C(=O)OC	2.72	3.02	9.4	3.75	2.9
CC[C@@]12CC[C@@H]3N(C)c4ccc([C@@H]5[C@H]6O[C@H]6[C@@]6(CC)CC(C(=O)OC)=C7Nc8c(cc(O)c(OC)c8OC)[C@@]78CCN5[C@@H]68)cc4[C@@]34CCN(C[C@H]3O[C@H]31)[C@@H]24 [CONOFOLINE]	13.7	14	10.3	10.3	0.8
CC[C@@]12CC(C(=O)OC)=C3Nc4cc5c(cc4[C@@]34CCN(C[C@H]3O[C@H]31)[C@@H]24)[C@@H]1[C@H](O5)[C@@H](O)[C@@]2(CC)CC(C(=O)OC)=C3Nc4c(cc(O)c(OC)c4OC)[C@@]34CCN1[C@@H]24 [CONOPHYLLINE]	1.49	1.02	0.21	0.35	0.17
